tolC growth inh: growth inhibitors of E. coli tolC mutant, primary screen, strain BW25113 ΔtolC::kan, 384-well. growth inhibition, % at 10 µM (by protocol). AID 573, 2007. OD615. 65,000 tested, 2.2% active;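 active = growth inhibition at or above a cutoff equal to the mean over every tested compound plus 3 SD, cut at about 60% in these data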;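 also: growth measured after 20 h incubation at 37 °C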
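test system = E. coli BW25113 ΔtolC::kan bacteria | medium = LB with kanamycin 50 µg/mL | signal = OD at 615 nm | schedule = 37 °C, 20 h exposure | evaluation = % inhibition of E. coli growth | compound dosing = one dose of 10 µM final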
E coli WT exp: growth inhibitors of wild-type E. coli, primary screen, strain BW25113, expanded library, OD600; OD600 absorbance; growth inhibition, % at 100 µM; 98,000 tested, 0.15% active; AID 710, 2007;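 active = growth inhibition above about 50% at one test dose, limit read from the data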;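 also: growth measured after 20 h incubation at 37 °C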
CYP2C19 inhib: blockers of cytochrome P450 2C19 activity – biochemical, luminescence, ADME assay, primary screen | CYP2C19 Supersomes, luciferin-H EGE luminescence, 30 min | inhibition, % at 5 µM | 96,000 tested, 21% active | AID 778, 2007;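 active = CYP2C19 inhibition above a set limit at 5 µM in the primary screen, cut at about 50% in these data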
Target sequence (P33261 whole entry, looked up): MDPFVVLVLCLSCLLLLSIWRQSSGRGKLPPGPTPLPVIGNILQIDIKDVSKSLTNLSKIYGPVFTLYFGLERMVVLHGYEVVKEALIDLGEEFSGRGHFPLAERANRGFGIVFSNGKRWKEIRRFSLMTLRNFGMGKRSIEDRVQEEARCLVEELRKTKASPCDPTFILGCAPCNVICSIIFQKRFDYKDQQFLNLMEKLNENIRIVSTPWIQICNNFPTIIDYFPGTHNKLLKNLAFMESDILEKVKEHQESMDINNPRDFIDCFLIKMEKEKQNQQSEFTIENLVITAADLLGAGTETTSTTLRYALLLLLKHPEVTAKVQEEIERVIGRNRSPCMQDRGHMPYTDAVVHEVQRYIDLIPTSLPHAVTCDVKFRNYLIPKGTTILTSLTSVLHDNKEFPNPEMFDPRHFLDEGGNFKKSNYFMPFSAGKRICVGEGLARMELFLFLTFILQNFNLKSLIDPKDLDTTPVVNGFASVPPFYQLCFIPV
CYP2C9 inh: blockers of cytochrome P450 2C9 activity – biochemical, luminescence, ADME assay, primary screen; P11712; inhibition, % at 5 µM; CYP2C9 Supersomes, luciferin-H conversion; AID 777, 2007; 96,000 tested, 20% active;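 active = blocking of liver enzyme CYP2C9 beyond about 50% at 5 µM, limit read from the data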
CYP2C19 activ: human CYP2C19 activators, primary screen, biochemical, luminescence | Cytochrome P450 2C19 (Homo sapiens), P33261 | recombinant CYP2C19, luciferin-H EGE luminescence; hits give high values; 0 = fully inhibited enzyme, 1 = untreated enzyme | activation factor at 5 µM | 96,000 tested, under 10 active | AID 1025, 2008;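 active = activation factor of at least 2 at 5 µM in the primary screen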
CYP2C9 act: human CYP2C9 activators, primary screen, biochemical, luminescence; Cytochrome P450 2C9 (Homo sapiens), P11712; recombinant CYP2C9, luciferin-H conversion; hits give high values; factor 1 = untreated enzyme, 0 = blocked; activation factor at 5 µM; 96,000 tested, 1.4% active; AID 1024, 2008;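 active = activation factor of 2 or more for CYP2C9 at a 5 µM dose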
Each line names hits and unclear results; the compound was inactive in the other large screens. Shown are actives, neighbours in structure and some others; about 29% of the full set was active somewhere.

CCOc1ccc2nc(Nc3nc(CSc4nnnn4-c4ccccc4)cc(=O)[nH]3)nc(C)c2c1	CYP2C19 inhib 53, CYP2C9 inh 51 (no result: tolC growth inh)
COC(=O)c1ccccc1NC(=O)Cn1cc(Br)cn1	CYP2C19 inhib 60
COc1cc(NS(C)(=O)=O)c(OC)cc1NC(=O)c1ccccc1	CYP2C9 act 2.5
C=CCNC(=O)C1CCCN(S(C)(=O)=O)C1 (stereo not given)	none
Cc1ccc(S(=O)(=O)NCc2ccc(C(=O)N3CCN(Cc4ccccc4)CC3)cc2)cc1	none (no result: tolC growth inh)
O=C(CCN1Cc2ccccc2C1)c1ccc2c(c1)OCCO2	CYP2C9 inh 51.5
FC(F)(F)c1cnc(Nc2ccc(N3CCOCC3)cc2)c(Cl)c1	none
Cc1cccc(OCC(O)Cn2c(NCc3cccnc3)nc3c2c(=O)[nH]c(=O)n3C)c1 (stereo not given)	none
CC(C)CC(=O)NC(NC(=S)Nc1cccc2cccnc12)C(Cl)(Cl)Cl (stereo not given)	none (no result: tolC growth inh)
Cc1ccc(-n2c(Cn3nc(C(F)(F)F)cc3C)n[nH]c2=S)cc1	none (no result: tolC growth inh)
CCOC(=O)N1CCC(NC(=O)C2CCCN(Cc3nc(-c4cccc(Cl)c4)oc3C)C2)CC1 (stereo not given)	CYP2C19 inhib 67, CYP2C9 inh 54
COc1ccc(CCNc2oc(COc3ccccc3Cl)nc2C#N)cc1OC	none (no result: CYP2C19 inhib, CYP2C9 inh, CYP2C19 activ, CYP2C9 act)
Cc1ccc(-c2csc(=S)n2CC(=O)OCC(=O)NCc2ccco2)cc1	CYP2C9 inh 55.6
CC(Oc1ccc(-c2ccccc2)cc1)C(=O)N1CCOCC1 (stereo not given)	CYP2C19 inhib 55, CYP2C9 inh 56
COc1ccc(-c2cc(C(F)(F)F)n3nc(C(=O)NCc4ccco4)c(Cl)c3n2)cc1	none (no result: tolC growth inh)
COC(=O)CN(c1ccccc1OC)S(=O)(=O)c1ccccc1	none
CCCc1cc(=O)n2[nH]c(-c3ccc(OC)cc3)nc2n1	none (no result: tolC growth inh)
Fc1ccc(CSc2nnc(-c3cccs3)o2)cc1	CYP2C19 inhib 78, CYP2C9 inh 72
Cc1cc(N2CCOCC2)nc(NCc2ccccc2)n1	CYP2C19 inhib 74
Cc1ccc2nc3c(cc2c1)CN(Cc1ccco1)C(=NCC1CCCO1)S3 (stereo not given)	CYP2C19 inhib 52, CYP2C9 inh 79
O=C(Nc1nnc(-c2ccncc2)s1)C1CCCO1 (stereo not given)	CYP2C19 inhib 77.8
CC(C)(C)n1ncc2c(=O)n(CC(=O)Nc3ccc4c(c3)OCCO4)cnc21	none
CC1CN(S(=O)(=O)c2ccc(Cl)c(S(=O)(=O)N3CC(C)OC(C)C3)c2)CC(C)O1 (stereo not given)	none
N#Cc1c(N2CCN(C(=O)c3ccccc3)CC2)nc(-c2ccccc2)c2c1CCCC2	CYP2C19 inhib 62, CYP2C9 inh 72 (no result: tolC growth inh)
Cn1c(=O)c2c(nc(Br)n2Cc2c(F)cccc2Cl)n(C)c1=O	none (no result: E coli WT exp)
Cc1cccc(NC(=S)NC2CC3CCCC(C2)N3Cc2cccs2)c1 (stereo not given)	none (no result: tolC growth inh)
CCSCCOC(=O)C1=C(C)NC(=O)NC1c1cccc(OC)c1OC (stereo not given)	CYP2C19 inhib 80
CN(c1cccc(Cl)c1)S(=O)(=O)c1cccc(C(=O)NC2=NCCS2)c1	CYP2C19 inhib 73.8, CYP2C9 inh 81.8 (no result: tolC growth inh)
CCOC(=O)Nc1ccc2c(c1)N(C(=O)CCN1CCOCC1)c1ccccc1S2	CYP2C19 inhib 65.2
COc1ccc(C)cc1NC(=O)c1ccoc1C	none
O=C(c1cccs1)[C@@H]1[C@@H]2C(=O)N(Cc3ccc4c(c3)OCO4)C(=O)[C@@H]2C2c3ccccc3C=CN21 (stereo not given in full)	CYP2C9 inh 64 (no result: tolC growth inh)
CCOC(=O)Cc1nnc(Nc2cccc(O)c2)c2ccccc12	none
CCOC(=O)c1cccc(NC(=O)CCS(=O)(=O)c2cccs2)c1	CYP2C19 inhib 72, CYP2C9 inh 89
Cc1cc(C)nc(N(C#N)CN2C(=O)c3ccccc3C2=O)n1	CYP2C9 act 2.8
COC(=O)c1ccc(CSCC(=O)Nc2cc(OC)cc(OC)c2)o1	CYP2C9 inh 64
CCOCCCn1c(=O)c(NC(=O)c2ccc(OCC)cc2)c2n(c1=S)CCCCC2	none (no result: tolC growth inh)
O=C(NCc1ccccn1)c1cc(-n2cnnc2)ccc1Cl	none
CCOc1ccccc1OCC(=O)O	none
c1ccc(Nc2nc(-c3cccnc3)cs2)nc1	none
CCc1cc(C)cc(OCCNC(=O)c2cncc(Br)c2)c1	CYP2C19 inhib 72 (no result: tolC growth inh)
COc1ccc(/C=N/n2cnnc2)cc1COc1ccccn1	none
O=C(NCc1ccccc1F)c1ccc2c(c1)OCO2	CYP2C19 inhib 73 (no result: tolC growth inh)
Oc1ccc(/C=N/Nc2cccc3cccnc23)c(O)c1	CYP2C9 act 3 (no result: tolC growth inh)
COc1cccc(C(=O)Nc2ccc(Cl)c(C(F)(F)F)c2)c1	CYP2C9 inh 61.8 (no result: tolC growth inh)
O=C(Nc1nnc(C(F)(F)F)s1)C1COc2ccccc2O1 (stereo not given)	CYP2C19 inhib 56.0, CYP2C9 inh 98.7 (no result: tolC growth inh)
CN(c1ccccc1C(=O)Nc1ccccc1C(=O)NCc1ccco1)S(C)(=O)=O	none
O=C(CCn1cccc1)NCc1ccccc1	none
Cc1cccc(OC(=O)C2C(c3ccccc3)C(C(=O)O)C2c2ccccc2)c1 (stereo not given)	CYP2C9 inh 59.3 (no result: tolC growth inh)
C=CCN1C(=O)C(Cc2ccccc2)S/C1=N/N=C/c1cccs1 (stereo not given)	CYP2C9 inh 68.0 (no result: tolC growth inh)
COc1cccc(Cn2cnc3c(NS(=O)(=O)c4ccc(Cl)cc4Cl)c(C)c(C)cc32)c1	none (no result: tolC growth inh)
CN1CCN(C(=O)c2ccc(CN3CCOCC3)cc2)CC1	none
Cc1ccc(C(=O)OCC(=O)Nc2sc3c(c2C#N)CCCC3)cc1NC(=O)c1ccco1	CYP2C9 inh 91 (no result: tolC growth inh)
CCCN1C(=O)/C(=C/c2cc(C)n(C)c2C)SC1=Nc1ccc(OC)cc1	none (no result: tolC growth inh)
CCOC(=O)N1CCC(NC(=O)c2ccc(CNS(=O)(=O)c3ccc(F)cc3)cc2)CC1	none
Cn1c(=O)c2c(ncn2CC(=O)N2CCN(c3ccc(F)cc3)CC2)n(C)c1=O	CYP2C9 inh 78
COc1cccc(Cn2cnc3c(NS(=O)(=O)c4cc(Cl)ccc4Cl)c(C)c(C)cc32)c1	CYP2C9 inh 53 (no result: tolC growth inh)
Cc1cc(NC(=O)CSc2n[nH]c(CC(C)C)n2)no1	none
N#Cc1cc2c(=O)n3ccccc3nc2n(CCN2CCOCC2)c1=O	none (no result: E coli WT exp)
COc1ccc(CC(NC(C)=O)C(=O)N2CCN(C(=O)N(C(C)C)C(C)C)CC2)cc1 (stereo not given)	none
CC1Cc2ccccc2N1C(=O)CSc1nc2c(c(=O)n(C)c(=O)n2C)n1Cc1ccccc1 (stereo not given)	CYP2C19 inhib 76, CYP2C9 inh 96
Cc1cc(C(F)(F)F)n2nc(-c3cnn(C)c3C(F)(F)F)cc2n1	none (no result: tolC growth inh)
COCCCNC(=O)c1ccc2c(c1)OCO2	none
Cn1c(=O)[nH]c(=O)c2c1nc(Br)n2CC(O)COc1ccccc1 (stereo not given)	none (no result: tolC growth inh)
Cc1ccccc1Nc1nnc(SCC(=O)NC(=O)NCc2ccco2)s1	none

High-throughput results from PubChem BioAssay.
